Records with an inconclusive call do not appear.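 How the source made its calls, unless noted: active means viability at or below 27.92% in each of two runs, the all-compound median minus 4 SD; inconclusive means no clear call, values can overlap the other calls; inactive means the rest.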
What was measured:
[1] = S. cerevisiae growth inhibition in permissive medium (OD615), pilot counter-assay for S. cerevisiae lifespan shortening project, permissive growth control (AID 705;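 active means growth inhibition above 25% in both replicates, a cutoff set 3 SD above the mean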); details: OD615, 24 h, at 10 µM, hits give high values
Method in brief: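 System: Engineered DeaD yeast | Buffer or medium: SC raffinose/galactose permissive medium | Incubation: Cells pre-grown 4 h, then 24 h compound exposure, 30 °C humidified | Measured by: Absorbance (optical density) at 615 nm | Read-out: Reduction in yeast growth (OD615)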

[2] = S. cerevisiae growth inhibition in restrictive medium, OD615, pilot screen, restrictive growth control, yeast lifespan reduction project (AID 706;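 active means growth inhibition above a set limit, 3 SD over mean compound inhibition, in both replicates, cut at about 43% in these data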;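 further: modified DeaD lifespan yeast strain shifted to restrictive glucose medium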); details: OD615, 48 h, at 10 µM, hits give high values
Method in brief: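 Material: modified S. cerevisiae; Medium: glucose-based CSMM-D restrictive medium; Compound dosing: one concentration, 10 µM final, 0.25% DMSO; Incubation: 48 h compound exposure at 30 °C; Measured by: OD615.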

[3] = doxorubicin toxicity protection in MRP-1 cells – H69AR cells, CellTiter-Glo, duplicate, MRP-1 activator project, pilot screen (AID 807;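 active means viability increase at or above a cutoff of the median across tested compounds plus 3 SD, cut at about 8.5% in these data, passing the limit was not always enough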;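 further: compound pretreatment 18-22 h then 72 h combined with doxorubicin; 0% = doxorubicin alone and 100% = vehicle without doxorubicin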); details: H69AR viability with doxorubicin, CellTiter-Glo luminescence; at 10 µM; hits give high values
[4] = viability of HCT116 without oncogenic beta-catenin – human colon tumor cells, pilot screen (AID 823;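 active means cell viability at or below a set limit in both duplicate runs, the limit being the all-compound median minus 4 SD, cut at about 23% in these data, passing the limit was not always enough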;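 further: 0% = wells killed by 20 µM Hyamine and 100% = untreated DMSO cell wells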); details: HCT116 beta-catenin knockout viability, CellTiter-Glo, 60 h; at 10 µM; hits give low values
[5] = viability of PTEN-null HCT116 cells – cell-based, HCT116 clonal line, CellTiter-Glo, pilot screen (AID 824); details: HCT116 PTEN-deleted viability, 60 h, at 10 µM, hits give low values;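 further: 0% = 20 µM Hyamine control and 100% = vehicle cell control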
[6] = RAM pathway blockade in budding yeast – dse1pr::URA3 reporter, 5-FOA selection, pilot screen (AID 869;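 active means inhibition over a set limit, the all-compound mean plus 3 SD, in both replicate runs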;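 further: 0% = DMSO wells with no growth and 100% = 10 µM 1-NA-PP1 with full growth; RAM network block rescues cells from 5-FOA so hits raise OD615 growth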); details: S. cerevisiae dse1pr::URA3 5-FOA growth, OD615, 2 d; at 10 µM; hits give high values; strain carries analog-sensitive mutant Cbk1 kinase
[7] = RAM signaling pathway blockade in yeast – S. cerevisiae, Pdr1DBD-CYC8 efflux-inhibited sensitized strain, primary screen (AID 1298;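 active means RAM network inhibition above 8.4% in each of two replicates, 3 SD over the compound average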;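 further: 0% = DMSO untreated cells without growth and 100% = 10 µM 1-NA-PP1 full growth; higher means more yeast growth rescued from 5-FOA killing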); details: S. cerevisiae cbk1-as DSE1-URA3 strain, 5-FOA growth OD615, 2 d; at 50 µM; hits give high values

CCCN(CCC)C(=O)COc1cc(=O)n(CC)c2ccccc12
inactive: growth inhibition [1] -17.4% | growth inhibition [2] -2.75% | viability increase [3] -1.75% | viability [4] 99.8% | viability [5] 89.3% | inhibition [6] 0.52% | RAM network inhibition [7] 0.9%

CC(=O)Nc1nc(CC(=O)c2ccccc2)cs1
inactive: growth inhibition [1] -2.4% | growth inhibition [2] -4.14% | viability increase [3] -0.56% | viability [4] 102% | viability [5] 98.9% | inhibition [6] 1.15% | RAM network inhibition [7] 0.47%

CC1c2[nH]c3ccccc3c2CCN1S(C)(=O)=O (stereo unspecified)
inactive: growth inhibition [1] 2.66% | growth inhibition [2] 14.2% | viability increase [3] -0.49% | viability [4] 98.4% | viability [5] 90.8% | inhibition [6] 0.31% | RAM network inhibition [7] 0.57%

CCOc1ccc(N(CC(=O)NCc2ccc(F)cc2)S(=O)(=O)c2c(C)noc2C)cc1
inactive: growth inhibition [1] -15.6% | growth inhibition [2] -8.36% | viability increase [3] -1.36% | viability [4] 99.3% | viability [5] 92.8% | inhibition [6] 2.25% | RAM network inhibition [7] 2.84%

Fc1ccccc1COc1cccc(/C=N/n2cnnc2)c1
inactive: growth inhibition [1] 2.62% | growth inhibition [2] 11.6% | viability increase [3] 0.12% | viability [4] 96.2% | viability [5] 84.9% | inhibition [6] 0.35% | RAM network inhibition [7] 0.15%

CS(=O)(=O)c1ccc(C(=O)NC2CCOC2=O)cc1 (stereo unspecified)
inactive: growth inhibition [1] -2.63% | growth inhibition [2] -3.86% | viability increase [3] -1.85% | viability [4] 102% | viability [5] 97.6% | inhibition [6] -0.295% | RAM network inhibition [7] 4.25%

COc1cccc(-n2c(Cc3cc(=O)[nH]c(=O)[nH]3)nnc2SCC(=O)Nc2ccccc2)c1
inactive: growth inhibition [1] -5.92% | growth inhibition [2] -2.63% | viability increase [3] -0.3% | viability [4] 107% | viability [5] 97.8% | inhibition [6] 1.61% | RAM network inhibition [7] 0.67%

COc1ccc(NC(=O)C2=C(C)NC(=O)NC2c2cccc(OC)c2OC)c(OC)c1 (stereo unspecified)
inactive: growth inhibition [1] -15.4% | growth inhibition [2] -22.3% | viability increase [3] 0.09% | viability [4] 103% | viability [5] 103% | inhibition [6] 0.405% | RAM network inhibition [7] -1.04%

N#CC1=C(O)CCCn2c1nc1ccccc1c2=O
inactive: growth inhibition [1] -3.3% | growth inhibition [2] -18% | viability increase [3] -0.39% | viability [4] 97% | viability [5] 97% | inhibition [6] 2.41% | RAM network inhibition [7] 0.01%

CCCn1c(CN2CCCCC2CC)nc2c1c(=O)n(C)c(=O)n2C (stereo unspecified)
inactive: growth inhibition [1] -3.98% | growth inhibition [2] -17.3% | viability increase [3] 0.61% | viability [4] 93.9% | viability [5] 90.4% | inhibition [6] 0.045% | RAM network inhibition [7] 4.81%

COC(=O)c1c(N)sc(C(C)=O)c1C
inactive: growth inhibition [1] -7.62% | growth inhibition [2] -6.67% | viability increase [3] -2.35% | viability [4] 98.4% | viability [5] 94.8% | inhibition [6] 1.72% | RAM network inhibition [7] 5.34%

COc1cc(C(=O)N2CCN(C(=O)c3ccco3)CC2)cc(OC)c1OC
inactive: growth inhibition [1] -7.33% | growth inhibition [2] -2.3% | viability increase [3] -0.58% | viability [4] 100% | viability [5] 97.5% | inhibition [6] 0.16% | RAM network inhibition [7] 6.85%

CCCS(=O)(=O)c1nc(S(=O)(=O)c2ccc(C)cc2)c(NCCCN2CCOCC2)s1
inactive: growth inhibition [1] 0.84% | growth inhibition [2] -0.48% | viability increase [3] -1.8% | viability [4] 91.8% | viability [5] 99.9% | inhibition [6] 0.475% | RAM network inhibition [7] 5.15%

O=c1c(/C=N/O)c(Nc2ccccc2)nc2ccccn12
inactive: growth inhibition [1] -10.8% | growth inhibition [2] 10.2% | viability increase [3] -6.27% | viability [4] 93.8% | viability [5] 76.5% | inhibition [6] 0.56% | RAM network inhibition [7] 4.18%

CCn1c(SCC(=O)N2CCN(c3ccccc3)CC2)nc2c(c1=O)SC(C)C2 (stereo unspecified)
inactive: growth inhibition [1] -13.4% | growth inhibition [2] -10.2% | viability increase [3] -2.66% | viability [4] 88.5% | viability [5] 78.4% | inhibition [6] 1.4% | RAM network inhibition [7] 2.11%

O=C(c1ccccc1)N1CCn2c(nc3ccccc32)C1
inactive: growth inhibition [1] 3.33% | growth inhibition [2] 2.58% | viability increase [3] -0.73% | viability [4] 98.2% | viability [5] 98.2% | inhibition [6] 0.5% | RAM network inhibition [7] 6.85%

COc1ccc(NC(=O)C2CCN(S(=O)(=O)c3ccc(OC)c(OC)c3)CC2)c(OC)c1
inactive: growth inhibition [1] -1.19% | growth inhibition [2] 4.12% | viability increase [3] -0.83% | viability [4] 94.7% | viability [5] 88.6% | inhibition [6] 1% | RAM network inhibition [7] 1.41%

CC1CCCN(C(=O)C2CCN(S(=O)(=O)c3cccc4cccnc34)CC2)C1 (stereo unspecified)
inactive: growth inhibition [1] 1.07% | growth inhibition [2] 3.5% | viability increase [3] -3.54% | viability [4] 89.6% | viability [5] 85.6% | inhibition [6] 1.04% | RAM network inhibition [7] 5.46%
